“Also recorded” adds a separate entry of the source. Where two headings read alike, the source gives them in different places. Non-standard residues stand in square brackets, D forms with d. Residues, ends and D or L forms follow the SMILES beside them. dPhe(4-guanidino) = N=C(N)Nc1ccc(C[C@@H](N)C(=O)O)cc1
How the values were obtained:
[1] = system: HVA Ca2+ currents in human MRGPRX1-expressing DRG neurons; format: cell-based, mouse; conditions: DRG neurons from MrgprX1 mice
human MRGPRX1 [2] = biological target: T1, human MRGPRX1 (Homo sapiens, UniProt Q96LB2); format: cell-based; conditions: for agonist activity at MRGPRX1: at concentrations up to 100 μM; for fold decrease in agonist potency as compared to 5a: relative to 5a; for agonist type at human MRGPRX1: HTS hits, FLIPR calcium 4 Assay Kit; for ligand efficiency (LE): human MRGPRX1 agonists
Procedure, shortened: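 HEK293 cells stably expressing human MrgprX1 were plated at 25,000 cells/well and grown 2 days. They were loaded with 2 μM Fluo 4AM and 1% Trypan Red in HBSS for 50 min at 37°C, then equilibrated 10 min at room temperature. Serial dilutions in HBSS were added, with BAM 8–22 as positive and HBSS as negative control. FLIPR imaging ran 2 min; read-out was maximum minus minimum fluorescence.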

[3] = Metabolic stability in mouse liver microsomes; format: in vitro ADME
mouse MRGPRC11 [4] = biological target: T2, mouse MRGPRC11 (Mus musculus, UniProt Q8CIP3); test: Agonist activity at mouse MRGPRC11; format: cell-based; conditions: even at concentration of 40 μM
T2 sequence (Q8CIP3 1-322): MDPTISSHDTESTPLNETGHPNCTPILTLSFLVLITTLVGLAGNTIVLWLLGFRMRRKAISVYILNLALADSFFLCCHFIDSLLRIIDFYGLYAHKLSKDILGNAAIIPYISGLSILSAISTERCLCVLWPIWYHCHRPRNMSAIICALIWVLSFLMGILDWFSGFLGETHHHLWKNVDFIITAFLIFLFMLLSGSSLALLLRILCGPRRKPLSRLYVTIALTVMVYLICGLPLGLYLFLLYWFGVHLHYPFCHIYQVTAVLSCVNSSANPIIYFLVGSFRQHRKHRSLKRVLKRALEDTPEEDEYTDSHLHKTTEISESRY

[5] = system: δ-, μ- and κ-opioid receptors; test: Selectivity of MRGPRX1 agonists over opioid receptors; format: binding; conditions: MRGPRX1 versus δ-
neuropathic pain = conditions: rodent models of neuropathic pain; cited from earlier work
human MRGPRX1 [6] = biological target: T1, human MRGPRX1; conditions: cited from earlier work
mouse MRGPRC11 [7] = biological target: T2, mouse MRGPRC11; conditions: cited from earlier work
rat MRGPRC = conditions: cited from earlier work
[8] = system: mechanical and thermal hyperalgesia; conditions: intrathecal (spinal cord) injection, rats; cited from earlier work
[9] = system: mechanical and thermal hyperalgesia; conditions: intrathecal (spinal cord) injection, mice; cited from earlier work

T1 sequence (Q96LB2 whole entry): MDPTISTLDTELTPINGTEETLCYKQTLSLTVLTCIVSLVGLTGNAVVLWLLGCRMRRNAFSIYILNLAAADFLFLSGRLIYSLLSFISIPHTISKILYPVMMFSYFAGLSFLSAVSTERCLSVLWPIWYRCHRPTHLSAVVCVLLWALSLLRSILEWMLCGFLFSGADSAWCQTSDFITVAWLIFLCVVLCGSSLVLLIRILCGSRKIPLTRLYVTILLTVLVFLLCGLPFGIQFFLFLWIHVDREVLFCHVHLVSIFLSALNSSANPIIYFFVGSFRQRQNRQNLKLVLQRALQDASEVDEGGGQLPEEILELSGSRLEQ

Molecule: COc1cc(CNc2ccccc2C(=N)N)ccc1OCc1ccccc1 [Compound 5c, 2-(4-(Benzyloxy)-3-methoxybenzylamino)benzimidamide]
- inhibitory effect on HVA Ca2+ currents ([1]; bath application of 10 μM): no inhibitory effects
- agonist activity at MRGPRX1 (human MRGPRX1 [2]): negligible agonist activity
- fold decrease in agonist potency as compared to 5a (human MRGPRX1 [2]): > 100 fold

Molecule: COc1cc(CNc2ccc(C(=N)N)cc2)ccc1OCc1ccccc1 [Compound 5a, 4-(4-(Benzyloxy)-3-methoxybenzylamino)benzimidamide]
- inhibitory effect on HVA Ca2+ currents ([1]; bath application of 10 μM): inhibited HVA Ca^2+ currents
- agonist type at human MRGPRX1 (human MRGPRX1 [2]): full agonists
- ligand efficiency (LE) (human MRGPRX1 [2]): 0.32–0.33

Molecule: COc1ccccc1S(=O)(=O)Nc1ccc(C)cc1Oc1ccc2c(N)nccc2c1 [Compound 16, N-(2-(1-Aminoisoquinolin-6-yloxy)-4-methylphenyl)-2-methoxybenzenesulfonamide]
- half-life [3]: < 15 min
- activity against mouse MRGPRC11 (mouse MRGPRC11 [4]): inactive
- selectivity over all three opioid receptors [5]: ≥ 50 fold

Molecule: NC(=O)[C@H](Cc1ccccc1)NC(=O)[C@H](N)Cc1ccc(N=C(N)N)cc1 [JHU-58] (H-[dPhe(4-guanidino)]-Phe-NH2)
- analgesic effects (neuropathic pain): exhibits analgesic effects
- agonist activity at human MRGPRX1 (human MRGPRX1 [6]; introduction): negligible agonist activity
- agonist activity at mouse MRGPRC11 (mouse MRGPRC11 [7]): full agonist activity
- agonist activity at rat MRGPRC (rat MRGPRC): full agonist activity

Molecule: COc1cc(CNc2ccc(C(=N)N)cc2)ccc1OCc1cccnc1 [Compound 5d, 4-(3-Methoxy-4-(pyridin-3-ylmethoxy)benzylamino)benzimidamide]
- fold decrease in agonist potency as compared to 5a (human MRGPRX1 [2]): 10 fold

Molecule: BAM8-22
- inhibitory effect on HVA Ca2+ currents ([1]; bath application of 5 μM): inhibited HVA Ca^2+ currents
- effect on mechanical and thermal hyperalgesia [8]: attenuate both mechanical and thermal hyperalgesia
- effect on mechanical and thermal hyperalgesia [9]: attenuate both mechanical and thermal hyperalgesia
- agonist activity at human MRGPRX1 (human MRGPRX1 [6]): full agonist activity
- agonist activity at mouse MRGPRC11 (mouse MRGPRC11 [7]): full agonist activity
- agonist activity at rat MRGPRC (rat MRGPRC): full agonist activity

Molecule: CCCCS(=O)(=O)Nc1cc(C)ccc1Oc1ccc(C(=N)N)cc1 [Compound 11a, 4-(2-(Butylsulfonamido)-4-methylphenoxy)benzimidamide]
- agonist type at human MRGPRX1 (human MRGPRX1 [2]): full agonists
- ligand efficiency (LE) (human MRGPRX1 [2]): 0.32–0.33

Molecule: COc1ccccc1S(=O)(=O)Nc1ccc(C)cc1Oc1ccc2sc(N)nc2c1 [Compound 19, N-(2-(2-Aminobenzo[d]thiazol-5-yloxy)-4-methylphenyl)-2-methoxybenzenesulfonamide]
- agonist activity at MRGPRX1 (human MRGPRX1 [2]): negligible agonist activity; also recorded: no agonist activity

Molecule: COc1cc(CNc2cccc(C(=N)N)c2)ccc1OCc1ccccc1 [Compound 5b, 3-(4-(Benzyloxy)-3-methoxybenzylamino)benzimidamide]
- fold decrease in agonist potency as compared to 5a (human MRGPRX1 [2]): 6 fold
